Assay [1] deals with T1, C-C chemokine receptor type 2 (Homo sapiens, UniProt P41597). The assay can be described thus: Antagonist activity against human CCR2B expressed in Chem-1 cells assessed as inhibition of human CCL2-induced intracellular calcium flux incubated for 10 mins by Fluo-4 AM dye based intracellular calcium flux assay. It counts as functional, cell-based. (In general: Calcium assays in cells follow changes in intracellular calcium, usually with a dye or a luminescent sensor.)
Target sequence in this assay (P41597 whole entry): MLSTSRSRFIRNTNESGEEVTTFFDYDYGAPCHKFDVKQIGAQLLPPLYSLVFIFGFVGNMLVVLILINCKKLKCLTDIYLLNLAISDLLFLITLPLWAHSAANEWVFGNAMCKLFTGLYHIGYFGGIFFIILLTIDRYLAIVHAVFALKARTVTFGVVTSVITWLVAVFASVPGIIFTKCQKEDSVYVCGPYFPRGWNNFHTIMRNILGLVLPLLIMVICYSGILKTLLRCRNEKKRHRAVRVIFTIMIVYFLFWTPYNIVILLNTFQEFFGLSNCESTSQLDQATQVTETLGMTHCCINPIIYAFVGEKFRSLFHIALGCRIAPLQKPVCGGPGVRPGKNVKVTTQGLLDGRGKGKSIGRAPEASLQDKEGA

The target of assay [2] is C-C chemokine receptor type 2 (Mus musculus, UniProt P51683). The assay can be described thus: Antagonist activity against mouse CCR2B expressed in human U2OS cells co-expressing beta-arrestin assessed as inhibition of mouse CCL2-induced beta-arrestin recruitment pre-incubated for 10 mins before mouse CCL2 stimulation for 90 mins by luminescence based assay. It counts as cell-based. A general note: Recruitment of arrestin is a read-out of receptor activation apart from second messengers.

Assay [3] addresses T1, C-C chemokine receptor type 2. The assay can be described thus: Displacement of [125I]-CCL2 from human CCR2 expressed in U2OS cells at 1 uM incubated for 150 mins by scintillation spectrometry. Format: cell-based. An outline of the steps: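 Membranes (15 µg protein) from U2OS cells stably expressing human CCR2 were incubated with 0.1 nM 125I-CCL2 for 150 min at 37 C. Buffer was 50 mM Tris-HCl pH 7.4 with 5 mM MgCl2 and 0.1% CHAPS. Test compound was 1 µM and nonspecific binding was defined with 10 µM INCB3344. Bound ligand was separated by filtration on PEI-coated GF/B filters and counted by scintillation. Result given as % displacement.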
In general terms: Loss of bound radioactivity is the signal in a displacement assay; it reports binding, not function.
Target sequence in this assay (P41597 whole entry, looked up): as the sequence (P41597 whole entry) above

The target is the same in assay [4]. The assay can be described thus: Displacement of [125I]-CCL2 from human CCR2 expressed in U2OS cells incubated for 150 mins by scintillation spectrometry. Format: cell-based.
Target sequence in this assay (P41597 whole entry): as above

The source of these data is ChEMBL document CHEMBL3588778, “Synthesis and biological evaluation of spirocyclic antagonists of CCR2 (chemokine CC receptor subtype 2)” (Bioorg Med Chem, 2015).

Structures are written as SMILES. Some results are limits rather than exact numbers.

Sequence of C-C chemokine receptor type 2 (Mus musculus, UniProt P51683) (P51683 whole entry): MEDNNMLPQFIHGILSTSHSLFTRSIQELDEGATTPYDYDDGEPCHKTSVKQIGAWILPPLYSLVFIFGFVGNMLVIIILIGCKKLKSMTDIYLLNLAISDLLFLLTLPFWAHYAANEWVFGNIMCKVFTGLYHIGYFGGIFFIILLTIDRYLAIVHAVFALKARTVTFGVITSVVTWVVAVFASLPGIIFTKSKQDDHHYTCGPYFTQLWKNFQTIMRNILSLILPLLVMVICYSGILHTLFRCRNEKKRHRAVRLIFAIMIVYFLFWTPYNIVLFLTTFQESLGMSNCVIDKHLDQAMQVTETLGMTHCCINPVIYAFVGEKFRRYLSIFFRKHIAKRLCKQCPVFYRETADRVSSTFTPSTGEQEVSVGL

As for `O=C(NCc1cc(C(F)(F)F)cc(C(F)(F)F)c1)C(CCN1CCC2(CC1)OCCc1ccccc12)C1CC1` (stereo not given), the results for the IC50 in assay [1] and in assay [2] were 0.017 µM and 3.3 µM, respectively.

Regarding `COc1ccc2c(c1)CCOC21CCN(CCCC(=O)NCc2cc(F)cc(C(F)(F)F)c2)CC1`, the IC50 was 0.318 µM in assay [1] and > 30 µM in assay [2]. Moreover, the inhibition in assay [3] was -1%.

For `O=C(NCc1cc(F)cc(C(F)(F)F)c1)C(CCN1CCC2(CC1)OCCc1cc(O)ccc12)c1ccc(F)cc1` (stereo not given), the figures for the IC50 in assay [1] and in assay [2] were 6.1 µM and > 30 µM, respectively.

As for `O=C(NCc1cc(C(F)(F)F)cc(C(F)(F)F)c1)C(CCN1CCC2(CC1)OCCc1ccccc12)c1ccc(F)cc1` (stereo not given), the IC50 is 0.089 µM in assay [1] and 11.2 µM in assay [2]. The inhibition in assay [3] came to 25%.

Consider `Cc1ccc(-c2ccc3c(c2)C=C(C(=O)Nc2ccc(C[N+](C)(C)C4CCOCC4)cc2)CCC3)cc1`, for which, in assay [4], the Ki is 0.002 µM. The IC50 in assay [2] was 23 µM.

Consider `CC1Cc2ccccc2C2(CCN(CCCC(=O)NCc3cc(F)cc(C(F)(F)F)c3)CC2)O1` (stereo not given), for which the results for the IC50 in assay [1] and in assay [2] were 12 µM and > 30 µM, respectively. Moreover, the inhibition in assay [3] is -10%.

For `O=C(CCCN1CCC2(CC1)OCCc1ccccc12)NCc1cc(C(F)(F)F)cc(C(F)(F)F)c1`, the IC50 in assay [1] came to 0.684 µM; in assay [2], 24 µM. For the same compound, in assay [3], the inhibition was found to be 10%.

With `CC1Cc2ccccc2C2(CCN(CCCC(=O)NCc3cc(C(F)(F)F)cc(C(F)(F)F)c3)CC2)O1` (stereo not given), the IC50 in assay [1] amounted to 7.54 µM; in assay [2], 7.9 µM.

As to `COc1ccc2c(c1)CCOC21CCN(CCC(C(=O)NCc2cc(F)cc(C(F)(F)F)c2)c2ccc(F)cc2)CC1` (stereo not given), the IC50 was determined as 0.353 µM in assay [1] and 4.63 µM in assay [2]. For the same compound, the inhibition in assay [3] was -7%.

Regarding `COc1ccc2c(c1)CCOC21CCN(CCCC(=O)NCc2cc(C(F)(F)F)cc(C(F)(F)F)c2)CC1`, the IC50 in assay [1] was 1.24 µM; in assay [2] it was 18 µM. Besides, the inhibition in assay [3] was found to be 1%.

As to `O=C(CCCN1CCC2(CC1)OCCc1ccccc12)NCc1cc(F)cc(C(F)(F)F)c1`, the values for the IC50 in assay [1] and in assay [2] were 0.18 µM and > 30 µM, respectively. Further, the inhibition in assay [3] was 4%.

Consider `COc1ccc2c(c1)CCOC21CCN(CCC(C(=O)NCc2cc(C(F)(F)F)cc(C(F)(F)F)c2)c2ccc(F)cc2)CC1` (stereo not given), for which the IC50 in assay [1] was 0.163 µM; in assay [2], 4.16 µM.

`CC1Cc2ccccc2C2(CCN(CCC(C(=O)NCc3cc(F)cc(C(F)(F)F)c3)c3ccc(F)cc3)CC2)O1` (stereo not given): the concentration for half-maximal inhibition (IC50) was 1.6 µM in assay [1] and 8.01 µM in assay [2]. In addition, the inhibition in assay [3] was found to be 9%.

Consider `O=C(NCc1cc(F)cc(C(F)(F)F)c1)C(CCN1CCC2(CC1)OCCc1ccccc12)c1ccc(F)cc1` (stereo not given), for which the IC50 in assay [1] came to 0.173 µM; in assay [2], 3.63 µM. Moreover, the inhibition in assay [3] worked out at 7%.

As to `CC1Cc2ccccc2C2(CCN(CCC(C(=O)NCc3cc(C(F)(F)F)cc(C(F)(F)F)c3)c3ccc(F)cc3)CC2)O1` (stereo not given), the IC50 in assay [1] was determined as 0.462 µM; in assay [2], 3.67 µM. Also, in assay [3], the inhibition came out at 0%.

Broadly, the IC50 is the concentration needed to halve the response being measured. What is called inhibition is the relative decrease from the control value, in per cent. The term Ki denotes the equilibrium dissociation constant of an inhibitor or competing ligand from its target.
